The subject of data set [1] is Calu-3. The data set can be described thus: Antitumor activity in human Calu-3 cells xenografted in Foxn1nu/Foxn1+ mouse assessed as reduction in tumor growth at 8 mg/kg, IT(Intratumoral) administered thrice a week for 21 days and measured on day 21 relative to control. As to conditions: time 21.0 day. In general terms: Xenograft models place foreign cells or tissue in a host animal.

The test system of data set [2] is Calu-3. The data set can be described thus: Antitumor activity in human Calu-3 cells xenografted in Foxn1nu/Foxn1+ mouse assessed as reduction in tumor growth at 6 mg/kg, IT(Intratumoral) administered thrice a week for 21 days in presence of trastu-zumab and measured on day 21 relative to control. The class given is functional, organism-based. As to conditions: time 21.0 day.

A short description of data set [3]: Toxicity in BALB/c mouse assessed as increase in Ki-67 expression at 5 ug/ml, iv administered on day 0 and 10 and spleenocytes collected on day 13 and incubated for 48 hrs by flow cytometry analysis. As to conditions: in vivo, 360 h, dose 5 µg/ml, time 15 day. Format: organism-based. The method in brief:
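Splenocytes from PBS- or peptide-primed BALB/c mice (6 mg/kg i.v. days 0 and 10; harvested day 13) cultured 48 h with concanavalin A 5 μg/mL. Ki67 in CD3+ cells measured by flow cytometry after viability, surface and intracellular staining.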
(In general: In flow cytometry, cells or beads pass a laser one at a time.)

Data set [4] relates to Calu-3. Briefly: Antiproliferative activity against human Calu-3 cells overexpressing HER2 assessed as cell growth inhibition incubated for 72 hrs by cell titer glo assay. The class given is functional, cell-based. As to conditions: Calu-3, 72 h. (In general: Cellular ATP, detected with luciferase, serves as a proxy for viable cell number.)
For another data set, the system named is BT-474. Briefly: Antiproliferative activity against human BT-474 cells overexpressing HER2 assessed as cell growth inhibition incubated for 72 hrs by cell titer glo assay. As to conditions: BT-474, 72 h. Format: functional, cell-based.
The test system of another data set is A549. Briefly: Antiproliferative activity against human A549 cells overexpressing HER2 assessed as cell growth inhibition incubated for 72 hrs by cell titer glo assay. The class given is functional, cell-based. As to conditions: A549, 72 h. In outline: (§1)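 Cells seeded at 1×10^4 per well, left overnight at 37 °C/5% CO2, then exposed to a concentration series of peptide (up to 200, down to 0.01 μM) for 72 h. 1% SDS and 1% DMSO served as controls. Cells were PBS-washed, CellTiter-Glo added and luminescence read. IC50 taken from three independent experiments per cell line.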

The next data set has as its system MCF7. Briefly: Antiproliferative activity against human MCF7 cells with silenced HER2 assessed as cell growth inhibition incubated for 72 hrs by cell titer glo assay. Format: functional, cell-based. As to conditions: MCF7, 72 h. In outline: as §1
The next data set deals with MCF-10A. Briefly: Cytotoxicity against human MCF-10A cells assessed as cell growth inhibition incubated for 72 hrs by cell titer glo assay. Format: cell-based. The method in brief:
as §1

Calls of active or inactive are those of the source. No cut-off for these calls is given here. Starred links: 1 amine or outer side, 2 acyl side, 3 side chain; linkers in the order of their positions; H or OH if unused. Positions of bridges follow the written chain, without caps; N, C: chain ends. Non-standard residues stand in square brackets, D forms with d. Residues, ends and D or L forms follow the SMILES beside them. X1 = N=C(N)NCCC[C@H](N[*:2])C(=O)NC(=O)[C@H](CC(=O)O)NC(=O)[*:1]; βAla(3R-(1-naphthyl)) = O=C(C[C@@H](N[*:1])c1cccc2ccccc12)[*:2]; βAla(3S-(1-naphthyl)) = O=C(C[C@H](N[*:1])c1cccc2ccccc12)[*:2] Bounds are passed on as bounds.

On to `Cc1ccc(OCC(O)C(C)NC(C)C)c2c1CCC2` (stereo unspecified), for which the result in the data set with Calu-3 [1] and in the data set on Calu-3 [2] was Active.
Turning to `Cc1cn(C2C[C@H](N=[N+]=[N-])[C@@H](CO)O2)c(=O)[nH]c1=O` (stereo partly specified), the Activity entry in data set [3] is recorded as “Toxic”.
For `NCCCC[C@H](N)C(=O)N[C@@H](CC(=O)N[C@@H](Cc1ccccc1)C(=O)O)c1ccc(-c2ccccc2)cc1`, the half-inhibitory concentration (IC50) in the data set on Calu-3 [4], in the data set with BT-474, in the data set on A549 and in the data set on MCF7 was over 100 µM in each case.
Turning to `CC[C@H](C)[C@H]1C(=O)NC(=O)[C@H](CCCNC(=N)N)NC(=O)C[C@H](c2cccc3ccccc23)NC(=O)N[C@H]2CSSC[C@H](NC(=O)C[C@H](c3cccc4ccccc34)NC(=O)[C@H](CCCNC(=N)N)NC(=O)[C@@H]3CCCN3C(=O)[C@@H]3CCCN13)C(=O)N[C@@H](Cc1ccccc1)C(=O)N1CCC[C@H]1C(=O)N[C@@H](CC(=O)O)C(=O)NC(=O)[C@H](CC(=O)O)NC(=O)[C@H](Cc1ccccc1)NC2=O`, the IC50 with BT-474 is 2.94 µM; in the data set with MCF7 it was over 50 µM.
For `CC[C@H](C)[C@@H]1NC(=O)[C@@H]2CSSC[C@H](NC(=O)[C@H](CCCNC(=N)N)NC(=O)CNC(=O)[C@H](CC(=O)O)NC(=O)[C@@H]3CCCN3C(=O)N[C@@H](Cc3ccccc3)C(=O)N2)C(=O)N[C@@H]([C@H](C)O)C(=O)N[C@@H](CCCCN)C(=O)N([C@@H](CO)C(=O)O)C(=O)[C@H]([C@@H](C)CC)NC(=O)[C@@H]2CCCN2C(=O)[C@@H]2CCCN2C1=O`, the IC50 in the data set with Calu-3 [4] and with A549 was over 100 µM throughout.
Regarding `CC[C@H](C)[C@@H]1NC(=O)[C@H](CO)NC(=O)[C@H](CC(=O)O)NC(=O)[C@H](Cc2ccccc2)NC(=O)[C@@H]2CSSC[C@H](NC(=O)[C@H](Cc3ccccc3)NC(=O)[C@H](CC(=O)O)NC1=O)C(=O)N[C@H](c1cccc3ccccc13)CC(=O)N[C@@H](CCCNC(=N)N)C(=O)NC(=O)[C@H](CC(=O)O)NC(=O)N[C@@H](CCCNC(=N)N)C(=O)N[C@H](c1cccc3ccccc13)CC(=O)N2` (R[βAla(3S-(1-naphthyl))]CFDSIDFC[βAla(3S-(1-naphthyl))]; disulfide 3-10; linker N-C via X1), the figures for the 50% inhibitory concentration (IC50) in the data set on BT-474 and in the data set with MCF7 were 4.16 µM and over 50 µM, respectively.
The like results for `N=C(N)NCCC[C@@H]1NC(=O)[C@H]2CCCN2C(=O)[C@@H]2CCCN2C(=O)[C@H](CCCNC(=N)N)NC(=O)C[C@H](c2cccc3ccccc23)NC(=O)N[C@H]2CSSC[C@H](NC(=O)C[C@H](c3cccc4ccccc34)NC1=O)C(=O)N[C@@H](Cc1ccccc1)C(=O)NC(=O)[C@H](Cc1ccccc1)NC2=O` were, in that order, 5.23 µM and over 50 µM.
As to `N=C(N)NCCC[C@@H]1NC(=O)[C@H]2CCCN2C(=O)[C@@H]2CCCN2C(=O)[C@H](CCCNC(=N)N)NC(=O)C[C@H](c2cccc3ccccc23)NC(=O)[C@H](Cc2ccccc2)NC(=O)[C@H](CC(=O)O)NC(=O)[C@H](CC(=O)O)NC(=O)[C@H](Cc2ccccc2)NC(=O)C[C@H](c2cccc3ccccc23)NC1=O` (cyclo(DDF[βAla(3R-(1-naphthyl))]RP[dP]R[βAla(3R-(1-naphthyl))]F)), the half-maximal inhibitory concentration (IC50) was over 50 µM with MCF7 and 40 µM with MCF-10A.
Regarding `CC[C@H](C)[C@@H]1NC(=O)[C@@H]2CCCN2C(=O)[C@@H]2CCCN2C(=O)NC(=O)[C@H](CC(=O)O)NC(=O)[C@H](Cc2ccccc2)NC(=O)[C@@H]2CSSC[C@H](NC(=O)N[C@H](c3cccc4ccccc34)CC(=O)N[C@@H](CCCNC(=N)N)C(=O)N3CCC[C@H]3C(=O)NCC(=O)N[C@@H](CCCNC(=N)N)C(=O)N[C@H](c3cccc4ccccc34)CC(=O)N2)C(=O)N[C@@H](Cc2ccccc2)C(=O)NC(=O)[C@H](CC(=O)O)NC(=O)[C@H](CO)NC1=O`, the values for the IC50 with BT-474 and with MCF7 were 7.22 µM and over 30 µM, respectively.
The like results for `N=C(N)NCCC[C@@H]1NC(=O)[C@H]2CCCN2C(=O)[C@@H]2CCCN2C(=O)[C@H](CCCNC(=N)N)NC(=O)C[C@H](c2cccc3ccccc23)NC(=O)N[C@H]2CSSC[C@H](NC(=O)C[C@H](c3cccc4ccccc34)NC1=O)C(=O)N[C@@H](Cc1ccccc1)C(=O)N[C@@H](CC(=O)O)C(=O)NC(=O)[C@H](CC(=O)O)NC(=O)[C@H](Cc1ccccc1)NC2=O` were, in that order, 3.65 µM and over 50 µM.

Usually IC50 stands for the concentration at which inhibition is half-maximal.
